Laboratory results published in ChEMBL document CHEMBL1135489, “Structurally simple trichostatin A-like straight chain hydroxamates as potent histone deacetylase inhibitors” (J Med Chem, 2002).

Key:
Histone deacetylase 1 = Histone deacetylase 1 (Homo sapiens, UniProt Q13547); assay: Inhibition against partially purified human histone deacetylase 1 (HDAC-1)
SW48 = assay: Inhibitory concentration required to reduce SW48 tumor cell growth by 50% in MTT assay; type: functional, cell-based; settings: Homo sapiens
Outline: (§1)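 Compound dilution series added to plated cells, 72 h at 37 °C, 5% CO2. MTT then added at 0.5 mg/mL final for 4 h. Solubilization buffer (50% DMF, 20% SDS, pH 4.7) added, incubated overnight, read at 570 with 630 reference. OD converted to cell number from each line's standard growth curve.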

HMEC = assay: Inhibitory concentration required to reduce normal human epithelial cell line (HMEC), growth by 50% in MTT assay; type: functional, cell-based; outline: as §1
DU-145 = assay: Inhibitory concentration required to reduce DU145 tumor cell growth by 50% in MTT assay; type: functional, cell-based; settings: Homo sapiens; outline: as §1
MCF7 = assay: Inhibitory concentration required to reduce MCF-7 tumor cell growth by 50% in MTT assay; type: functional, cell-based; settings: Homo sapiens; outline: as §1
MDA-MB-231 = assay: Inhibitory concentration required to reduce MDAmb 231 tumor cell growth by 50% in MTT assay; type: functional, cell-based; settings: Homo sapiens; outline: as §1
HCT-116 = assay: Inhibitory concentration required to reduce HCT 116 tumor cell growth by 50% in MTT assay; type: functional, cell-based; settings: Homo sapiens; outline: as §1
A549 = assay: Inhibitory concentration required to reduce A549 tumor cell growth by 50% in MTT assay; type: functional, cell-based; settings: Homo sapiens; outline: as §1
T-24 = assay: Inhibitory concentration required to reduce T24 tumor cell growth by 50% in MTT assay; type: functional, cell-based; settings: Homo sapiens; outline: as §1
NCI-H446 = assay: Inhibitory concentration required to reduce H446 tumor cell growth by 50% in MTT assay; type: functional, cell-based; settings: Homo sapiens; outline: as §1

Chain of Histone deacetylase 1 (Q13547 whole entry): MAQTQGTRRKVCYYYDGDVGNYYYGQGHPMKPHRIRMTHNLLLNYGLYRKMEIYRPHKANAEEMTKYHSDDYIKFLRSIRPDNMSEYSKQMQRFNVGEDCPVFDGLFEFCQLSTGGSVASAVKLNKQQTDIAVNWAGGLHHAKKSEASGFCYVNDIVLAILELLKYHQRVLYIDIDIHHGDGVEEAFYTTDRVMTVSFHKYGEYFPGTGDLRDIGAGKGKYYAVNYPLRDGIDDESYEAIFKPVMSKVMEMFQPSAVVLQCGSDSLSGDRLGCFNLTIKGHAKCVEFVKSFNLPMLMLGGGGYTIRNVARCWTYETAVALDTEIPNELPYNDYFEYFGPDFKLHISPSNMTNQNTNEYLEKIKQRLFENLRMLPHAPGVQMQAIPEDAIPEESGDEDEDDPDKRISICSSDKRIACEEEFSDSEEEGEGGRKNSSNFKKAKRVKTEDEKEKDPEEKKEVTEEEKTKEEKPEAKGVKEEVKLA

SMILES	IC50 (Histone deacetylase 1) [nM]	IC50 (SW48) [nM]	IC50 (HMEC) [nM]	IC50 (DU-145) [nM]	IC50 (MCF7) [nM]	IC50 (MDA-MB-231) [nM]	IC50 (HCT-116) [nM]	IC50 (A549) [nM]	IC50 (T-24) [nM]	IC50 (NCI-H446) [nM]
O=C(CCCCCCC(=O)c1ccc(C(F)(F)F)cc1)NO	45	–	–	–	–	–	–	–	–	–
O=C(CCCCCCC(=O)c1cccnc1)NO	153	–	–	–	–	–	–	–	–	–
CC(/C=C/C(=O)NO)=C\[C@@H](C)C(=O)c1ccc(N(C)C)cc1 [TRICHOSTATIN]	–	100	1600	200	100	90	< 50	160	150	80
O=C(CCCCC/C=C/c1ccc2ccccc2c1)NO	6	–	–	–	–	–	–	–	–	–
O=C(CCCCCCCc1ccc2ccccc2c1)NO	25	–	–	–	–	–	–	–	–	–
O=C(CCCCCCC(=O)c1ccc(N2CCN(c3ccccc3)CC2)cc1)NO	4.5	2500	> 20000	5500	2000	800	4000	5000	7000	1000
